The values below come from ChEMBL document CHEMBL5055637, “Novel C-3-(N-alkyl-aryl)-aminomethyl rifamycin SV derivatives exhibit activity against rifampicin-resistant Mycobacterium tuberculosis RpoBS522L strain and display a different binding mode at the RNAP β-subunit site compared to rifampicin” (2021).

Test [1] has as its system Mycobacterium tuberculosis. Nature of the test: Antitubercular activity against wild type Mycobacterium tuberculosis H37Rv ATCC 25618 assessed as bacterial growth inhibition measured after 5 days by serial dilution method. The class given is functional. The note with it: H37Rv ATCC 25618, 120 h, time 5 day. The method, boiled down:
(§1)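 Strains grown in Middlebrook 7H9 with OADC supplement and 0.05% w/v Tween 80. Compounds tested as 10-point 2-fold serial dilutions. Growth read as OD590 after 5 days in 7H9-OADC-Tw. Levenberg-Marquardt curve fitting gave MIC90, the concentration inhibiting growth by 90% relative to controls. Run in triplicate.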

Test [2] has as its system Mycobacterium tuberculosis. Nature of the test: Antitubercular activity against wild type Mycobacterium tuberculosis HN878 assessed as bacterial growth inhibition measured after 5 days by serial dilution method. The format is functional. As to conditions: HN878, 120 h, time 5 day. The method, boiled down:
as §1

The structures appear in SMILES notation. Converted amounts (≈) assume the structure as drawn.

The MIC90 is the lowest concentration that inhibits either 90% of growth or 90% of the strains tested, depending on the study. For `CO[C@H]1/C=C/O[C@@]2(C)Oc3c(C)c(O)c4c(O)c(c(CNCc5ccncc5)c(O)c4c3C2=O)NC(=O)/C(C)=C\C=C\[C@H](C)[C@H](O)[C@@H](C)[C@@H](O)[C@@H](C)[C@H](OC(C)=O)[C@@H]1C`, the MIC90 in test [1] was 0.075 µM (≈ 0.0613 µg/mL); in test [2] it was 0.31 µM (≈ 0.254 µg/mL).

Consider `CO[C@H]1/C=C/O[C@@]2(C)Oc3c(C)c(O)c4c(O)c(c(CN5CCN(CCO)CC5)c(O)c4c3C2=O)NC(=O)/C(C)=C\C=C\[C@H](C)[C@H](O)[C@@H](C)[C@@H](O)[C@@H](C)[C@H](OC(C)=O)[C@@H]1C`, for which the MIC90 worked out at 0.034 µM (≈ 0.0286 µg/mL) in test [1] and 0.07 µM (≈ 0.0588 µg/mL) in test [2].

Take `NNC(=O)c1ccncc1` [ISONIAZID]: the MIC90 in test [1] is 0.28 µM (≈ 0.0384 µg/mL); in test [2], 0.29 µM (≈ 0.0398 µg/mL).

On to `CO[C@H]1/C=C/O[C@@]2(C)Oc3c(C)c(O)c4c(O)c(c(CNCc5cccs5)c(O)c4c3C2=O)NC(=O)/C(C)=C\C=C\[C@H](C)[C@H](O)[C@@H](C)[C@@H](O)[C@@H](C)[C@H](OC(C)=O)[C@@H]1C`, for which the values for the MIC90 in test [1] and in test [2] were 0.082 µM (≈ 0.0675 µg/mL) and 0.2 µM (≈ 0.165 µg/mL), respectively.

As to `CO[C@H]1/C=C/O[C@@]2(C)Oc3c(C)c(O)c4c(O)c(c(CNCc5ccc(S(C)(=O)=O)cc5)c(O)c4c3C2=O)NC(=O)/C(C)=C\C=C\[C@H](C)[C@H](O)[C@@H](C)[C@@H](O)[C@@H](C)[C@H](OC(C)=O)[C@@H]1C`, the MIC90 in test [1] is 0.039 µM (≈ 0.0349 µg/mL); in test [2] it was 0.096 µM (≈ 0.0859 µg/mL).

Regarding `CO[C@H]1/C=C/O[C@@]2(C)Oc3c(C)c(O)c4c(O)c(c(CNCc5ccccc5)c(O)c4c3C2=O)NC(=O)/C(C)=C\C=C\[C@H](C)[C@H](O)[C@@H](C)[C@@H](O)[C@@H](C)[C@H](OC(C)=O)[C@@H]1C`, the MIC90 in test [1] stood at 0.097 µM (≈ 0.0792 µg/mL).

Regarding `COC(=O)c1ccc(CNCc2c3c(O)c4c(O)c(C)c5c(c4c2O)C(=O)[C@@](C)(O/C=C/[C@H](OC)[C@@H](C)[C@@H](OC(C)=O)[C@H](C)[C@H](O)[C@H](C)[C@@H](O)[C@@H](C)/C=C/C=C(/C)C(=O)N3)O5)cc1`, the MIC90 turned out to be 0.12 µM (≈ 0.105 µg/mL) in test [1] and 0.53 µM (≈ 0.464 µg/mL) in test [2].

As to `CO[C@H]1/C=C/O[C@@]2(C)Oc3c(C)c(O)c4c(O)c(c(CNCc5ccco5)c(O)c4c3C2=O)NC(=O)/C(C)=C\C=C\[C@H](C)[C@H](O)[C@@H](C)[C@@H](O)[C@@H](C)[C@H](OC(C)=O)[C@@H]1C`, the MIC90 in test [1] was 0.09 µM (≈ 0.0726 µg/mL); in test [2], 0.45 µM (≈ 0.363 µg/mL).

Turning to `CO[C@H]1/C=C/O[C@@]2(C)Oc3c(C)c(O)c4c(O)c(c(CNCCc5ccc(O)cc5)c(O)c4c3C2=O)NC(=O)/C(C)=C\C=C\[C@H](C)[C@H](O)[C@@H](C)[C@@H](O)[C@@H](C)[C@H](OC(C)=O)[C@@H]1C`, the values for the MIC90 in test [1] and in test [2] were 0.066 µM (≈ 0.0559 µg/mL) and 0.22 µM (≈ 0.186 µg/mL), respectively.

In the case of `CO[C@H]1/C=C/O[C@@]2(C)Oc3c(C)c(O)c4c(O)c(c(CNCCc5c[nH]c6ccccc56)c(O)c4c3C2=O)NC(=O)/C(C)=C\C=C\[C@H](C)[C@H](O)[C@@H](C)[C@@H](O)[C@@H](C)[C@H](OC(C)=O)[C@@H]1C`, the MIC90 in test [1] was determined as 0.039 µM (≈ 0.0339 µg/mL); in test [2] it was 0.39 µM (≈ 0.339 µg/mL).

Take `CO[C@H]1/C=C/O[C@@]2(C)Oc3c(C)c(O)c4c(O)c(c(/C=N/N5CCN(C)CC5)c(O)c4c3C2=O)NC(=O)/C(C)=C\C=C\[C@H](C)[C@H](O)[C@@H](C)[C@@H](O)[C@@H](C)[C@H](OC(C)=O)[C@@H]1C` [RIFAMPIN]: the MIC90 in test [1] turned out to be 0.0045 µM (≈ 0.0037 µg/mL); in test [2], 0.02 µM (≈ 0.0165 µg/mL).
